Reference: ChEMBL document CHEMBL4130441, “Mortiamides A-D, Cyclic Heptapeptides from a Novel Mortierella sp. Obtained from Frobisher Bay” (J Nat Prod, 2017)
Calls of active or inactive are those of the source. The rule behind the calls is not given here. Where a SMILES comes first, the peptide text is derived from it.

Columns and labels:
[1] = test system: Enterococcus faecium; test: Antimicrobial activity against vancomycin-resistant Enterococcus faecium EF379 at 128 ug/ml after 22 hrs by micro broth dilution assay; type: functional, organism-based
Method in brief: (§1)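 CLSI 96-well microbroth dilution, triplicate; tested at 128 μg/mL; strains MRSA ATCC 33591 and VRE E. faecium EF379; optical density read at time zero and after 22 h incubation to give growth inhibition.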

[2] = test system: Pseudomonas aeruginosa; test: Antimicrobial activity against Pseudomonas aeruginosa ATCC 14210 at 128 ug/ml after 22 hrs by micro broth dilution assay; type: functional, organism-based
Method in brief: (§2)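 CLSI-standard 96-well broth microdilution, run in triplicate. Test concentration 128 μg/mL. Optical density read at time zero and at the final time point; growth inhibition calculated from the change after 22 h incubation.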

[3] = test system: Candida albicans; test: Antimicrobial activity against Candida albicans ATCC 14035 at 128 ug/ml after 22 hrs by micro broth dilution assay; type: functional, organism-based; method in brief: as §2
[4] = test system: Staphylococcus warneri; test: Antimicrobial activity against Staphylococcus warneri ATCC 17917 at 128 ug/ml after 22 hrs by micro broth dilution assay; type: functional, organism-based; method in brief: as §2
[5] = test system: Staphylococcus aureus; test: Antimicrobial activity against methicillin-resistant Staphylococcus aureus ATCC 33591 at 128 ug/ml after 22 hrs by micro broth dilution assay; type: functional, organism-based; method in brief: as §1
[6] = test system: BJ; test: Cytotoxicity against human BJ cells assessed as decrease in cell viability at 128 ug/ml after 24 hrs by Alamar blue assay; type: cell-based
Method in brief: (§3)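 Cells treated in 96-well culture plates in triplicate at 128 μg/mL. Viability measured 24 h after treatment with the redox dye Alamar Blue. Fluorescence read at 560/12 nm excitation and 590 nm emission, at time zero and 4 h after dye addition.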

[7] = organism: Homo sapiens; test: Cytotoxicity against human HTB-26 cells assessed as decrease in cell viability at 128 ug/ml after 24 hrs by Alamar blue assay; type: functional, cell-based; method in brief: as §3
[8] = test system: Keratinocyte; test: Cytotoxicity against human epidermal keratinocytes assessed as decrease in cell viability at 128 ug/ml after 24 hrs by Alamar blue assay; method in brief: as §3
[9] = test system: MCF7; test: Cytotoxicity against human MCF7 cells assessed as decrease in cell viability at 128 ug/ml after 24 hrs by Alamar blue assay; type: functional, cell-based; method in brief: as §3

Row | SMILES | Activity [1] | Activity [2] | Activity [3] | Activity [4] | Activity [5] | Activity [6] | Activity [7] | Activity [8] | Activity [9]
1 | CC[C@@H](C)[C@H]1NC(=O)[C@@H](C)NC(=O)[C@H](Cc2ccccc2)NC(=O)[C@@H](CC(C)C)NC(=O)[C@@H](C(C)C)NC(=O)[C@H](Cc2ccccc2)NC(=O)[C@@H]([C@H](C)CC)NC1=O (HELM PEPTIDE1{F.[dA].[dI].[dI].F.[dV].[dL]}$PEPTIDE1,PEPTIDE1,1:R1-7:R2$$$V2.0) | inactive | inactive | inactive | inactive | inactive | Non-Toxic | inactive | Non-Toxic | inactive
2 | CC(C)[C@H]1NC(=O)[C@H](Cc2ccccc2)NC(=O)[C@@H](C(C)C)NC(=O)[C@@H](C(C)C)NC(=O)[C@@H](C(C)C)NC(=O)[C@H](Cc2ccccc2)NC(=O)[C@@H](Cc2ccccc2)NC1=O (HELM PEPTIDE1{F.[dV].[dF].F.[dV].[dV].[dV]}$PEPTIDE1,PEPTIDE1,1:R1-7:R2$$$V2.0) | inactive | inactive | inactive | inactive | inactive | Non-Toxic | inactive | Non-Toxic | inactive
3 | CC(C)C[C@@H]1NC(=O)[C@@H](C(C)C)NC(=O)[C@@H](C(C)C)NC(=O)[C@@H](C(C)C)NC(=O)[C@H](Cc2ccccc2)NC(=O)[C@@H](Cc2ccccc2)NC(=O)[C@@H](C(C)C)NC1=O (HELM PEPTIDE1{F.[dV].[dV].[dV].L.[dV].[dF]}$PEPTIDE1,PEPTIDE1,1:R1-7:R2$$$V2.0) | inactive | inactive | inactive | inactive | inactive | Non-Toxic | inactive | Non-Toxic | inactive
4 | CC[C@@H](C)[C@H]1NC(=O)[C@H](Cc2ccccc2)NC(=O)[C@@H]([C@H](C)CC)NC(=O)[C@@H](C(C)C)NC(=O)[C@@H]([C@H](C)CC)NC(=O)[C@H]([C@@H](C)CC)NC(=O)[C@@H](C)NC1=O | inactive | inactive | inactive | inactive | inactive | Non-Toxic | inactive | Non-Toxic | inactive
